Only some compounds are listed: those with a hit (about 3.1% of all), similar ones and a draw of the others.
rCAG RNA binder: molecules binding r(CAG) RNA repeats | AID 651821 | actives 1.3% (n = 370,000) | r(CAG) RNA repeat, TO-PRO-1 dye displacement fluorescence | inhibition, % at 3 µM;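 active = inhibition above the plate cutoff, the mean of all test compounds on that plate plus 3 SD, cut at about 35% in these data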;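 also: 0% = DMSO alone and 100% = 100 µM mitoxantrone as full dye displacement; higher means more dye released from RNA so lower well fluorescence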
UHRF1 MBD2 ctr: blocks human UHRF1 binding to methylated DNA. Q96T88. UHRF1 binding to methylated oligo, TR-FRET. inhibition, % at 4.4 µM. actives 0.75% (n = 370,000); in the data active = inhibition above about 21%;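 also: UHRF1 SRA domain binding a hemimethylated CpG hairpin DNA probe; 0% = median of test compound wells and 100% = reference inhibitor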
MBD2 inh: inhibitors of human MBD2 binding to methylated oligonucleotide. Q9UBB5. TR-FRET. inhibition, % at 4.4 µM. actives 0.31% (n = 370,000); in the data active = inhibition above about 13%
ATG4B inh: ATG4B (human) cysteine protease inhibition; Q9Y4P1; actives 0.51% (n = 340,000); inhibition, % at 8.33 µM; AID 504462; ATG4B cleavage of LC3-PLA2, NBD-HPC fluorescence, 1 h; in the data active = inhibition above about 40%
LEDGF integ inh: blocks HIV-1 LEDGF/p75-dependent DNA integration; inhibition, % at 3.7 µM; TR-FRET IN-LEDGF/p75 DNA integration, Eu/Cy5; actives 0.64% (n = 370,000); AID 743269;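 active = inhibition above the screen-wide mean plus 3 SD, cut at about 13% in these data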;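 also: signal is the Cy5 over europium emission ratio at 671 and 618 nm; 0% = plate median of compound wells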
CSN deneddyl inh: blocks human CSN-mediated cullin deneddylation; inhibition, % at 12.5 µM; actives 0.38% (n = 360,000); Purified CSN, SCF-Nedd8-OG deneddylation, fluorescence polarization;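 active = pattern-corrected inhibition above about 35%, with an unprinted fluorescence ratio check between 0.5 and 1.5, limit read from the data, passing the limit was not always enough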;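 also: 0% = enzyme with substrate and 100% = substrate without enzyme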
Target sequence (Q92905 whole entry, looked up, one chain of several): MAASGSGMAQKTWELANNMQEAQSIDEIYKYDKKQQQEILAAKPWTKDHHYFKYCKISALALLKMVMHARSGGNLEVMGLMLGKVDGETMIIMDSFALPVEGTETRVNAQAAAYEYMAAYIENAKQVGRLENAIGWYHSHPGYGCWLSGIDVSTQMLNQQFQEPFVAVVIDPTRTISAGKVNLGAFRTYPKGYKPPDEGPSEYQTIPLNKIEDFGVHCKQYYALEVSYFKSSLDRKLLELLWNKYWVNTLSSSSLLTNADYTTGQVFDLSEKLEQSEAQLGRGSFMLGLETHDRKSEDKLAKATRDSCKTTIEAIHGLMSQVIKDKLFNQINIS
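Assay system: HEK293T-derived human Csn5 enzyme; quantity: 0.24 nM enzyme; medium: Tris/NaCl/DTT buffer, pH 7.5; also added: substrate SCFSkp2-Nedd8OG, 10 nM; doses: 12.5 µM compound; schedule: 90 min reaction at room temperature; signal: FP; read-out: % inhibition of substrate cleavage by Csn5; benchmarks: substrate-only high control, full reaction low control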
IN multimer act: activates HIV-1 integrase multimerization in LEDGF counter-screen; shares compounds with LEDGF integ inh; TR-FRET HIV-1 integrase multimerization, biochemical; activation, % at 7.7 µM; actives 17% (n = 2,000); AID 1053131; in the data active = activation above about 8.9%
TRFRET interf: optically interferes with TR-FRET readout in LEDGF counter-screen. shares compounds with LEDGF integ inh. TR-FRET optical interference counterscreen, HIV-1 IN multimerization. 2,000 tested, under 10 active. inhibition, % at 7.7 µM;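 active = inhibition above the mean over all tested compounds plus 3 SD, which no compound reached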;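 also: 0% = integrase with antibodies and DMSO and 100% = antibodies without integrase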
IN-LEDGF confirm: LEDGF/p75-dependent HIV-1 integration inhibition, confirmation | shares compounds with LEDGF integ inh | TR-FRET LEDGF/p75-dependent HIV-1 integration, biochemical | inhibition, % at 3.7 µM | actives 36% (n = 2,000) | AID 1053136; in the data active = inhibition above about 14%
Active calls of the source: *.

CCCCn1c(N)c(N(CCOC)C(=O)c2ccc(N3CCCC3)c([N+](=O)[O-])c2)c(=O)[nH]c1=O was read as rCAG RNA binder -2.3, UHRF1 MBD2 ctr -6.9, MBD2 inh -6.8, ATG4B inh 0.1, LEDGF integ inh 27.5*, CSN deneddyl inh 0.7, IN multimer act 0.4, TRFRET interf -1.9 and IN-LEDGF confirm 2.3.
`CC(=O)Nc1ccccc1OCC(=O)c1cc(C)n(Cc2cccs2)c1C` gave rCAG RNA binder -3.3, UHRF1 MBD2 ctr -0.9, MBD2 inh 1.2, ATG4B inh 0.6, LEDGF integ inh -3.9 and CSN deneddyl inh 2.9.
For COc1ccc(N2C(=O)CSC2c2cccc(F)c2)cc1 (stereo unspecified) the results were rCAG RNA binder -2.2, UHRF1 MBD2 ctr 12.9, MBD2 inh 3.0, ATG4B inh 5.6, LEDGF integ inh 29.3*, CSN deneddyl inh 1.3, IN multimer act 1.5, TRFRET interf -7.4 and IN-LEDGF confirm -8.8.
Screening CCc1ccccc1-n1c(SCC(=O)NC)nnc1-c1cccnc1 returned rCAG RNA binder -7.5, UHRF1 MBD2 ctr 2.8, MBD2 inh 1.5, ATG4B inh 8.0, LEDGF integ inh 22.2*, CSN deneddyl inh 4.2, IN multimer act -0.3, TRFRET interf 1.6 and IN-LEDGF confirm -7.9.
COC(=O)/C(=C/Nc1ccc(O)cc1)[N+](=O)[O-] was read as rCAG RNA binder 3.5, UHRF1 MBD2 ctr 2.0, MBD2 inh -7.7, ATG4B inh -15.4, LEDGF integ inh 24.8*, CSN deneddyl inh 7.4, IN multimer act 4.6, TRFRET interf -16.4 and IN-LEDGF confirm -1.2.
`CC(=O)c1ccc(OC2(C)CCN(Cc3ccc4c(c3)OCCO4)C2)cc1` (stereo unspecified) gave rCAG RNA binder -2.0, UHRF1 MBD2 ctr 0.7, MBD2 inh 3.2, LEDGF integ inh 14.8*, CSN deneddyl inh 6.5, IN multimer act -3.3, TRFRET interf 16.5 and IN-LEDGF confirm -4.7.
For COC(=O)[C@H](CC(C)C)N1Cc2nnn(CC3CCCCC3)c2-c2ccccc2S1(=O)=O the results were rCAG RNA binder 2.7, UHRF1 MBD2 ctr -2.6, MBD2 inh -2.3 and LEDGF integ inh -1.3.
O=C(c1ccc(F)cc1)N1CCOCC1 was read as rCAG RNA binder -0.9, UHRF1 MBD2 ctr -1.2, MBD2 inh -1.8, ATG4B inh 1.9, LEDGF integ inh -0.4 and CSN deneddyl inh -10.6.
`CC(C)(C)n1nnnc1C(c1ccc(F)cc1)N(Cc1ccc(F)cc1)Cc1ccco1` (stereo unspecified) gave rCAG RNA binder 0.1, UHRF1 MBD2 ctr 0.5, MBD2 inh -3.6, ATG4B inh -6.9, LEDGF integ inh 3.9 and CSN deneddyl inh 7.5.
Screening O=S(=O)(Nc1nc2ccccc2s1)c1cc(F)ccc1F returned rCAG RNA binder 24.8, UHRF1 MBD2 ctr 0.8, MBD2 inh -6.2, ATG4B inh 1.8, LEDGF integ inh 5.0 and CSN deneddyl inh 2.3.
`CN(C)c1ccc(O)c2c1CC1CC3C(N(C)C)C(=O)C(C(N)=O)=C(O)[C@@]3(O)C(=O)C1=C2O` (stereo partly specified) gave rCAG RNA binder 7.8, UHRF1 MBD2 ctr 12.9, MBD2 inh 6.7, ATG4B inh -2.0, LEDGF integ inh 22.1*, CSN deneddyl inh 1.8, IN multimer act 10.0*, TRFRET interf -50.4 and IN-LEDGF confirm 2.3.
Screening Cc1ccc(-c2csc(N(CCCN(C)C)C(=O)c3ccco3)n2)cc1 returned rCAG RNA binder 0.0, UHRF1 MBD2 ctr -4.3, MBD2 inh -1.4, ATG4B inh -5.3, LEDGF integ inh 1.5 and CSN deneddyl inh -1.6.
`COCCCNC(=O)/C(C#N)=C/c1ccc(OCC(=O)O)c(OC)c1` gave rCAG RNA binder 16.5, UHRF1 MBD2 ctr 34.2*, MBD2 inh 7.0, ATG4B inh -2.5, LEDGF integ inh 17.2*, CSN deneddyl inh 49.1, IN multimer act 22.9*, TRFRET interf -115.4 and IN-LEDGF confirm 36.1*.

Screening data (PubChem)
